Data from ChEMBL document CHEMBL4610016, “Synthesis, biological evaluation and anti-proliferative mechanism of fluorine-containing proguanil derivatives” (Bioorg Med Chem, 2020).
Calls of active or inactive are those of the source. The rule behind the calls is not given here.

Tests used:
T-24 [1] = experiment: Antiproliferative activity against human T24 cells assessed as reduction in cell viability incubated for 72 hrs by MTT assay; assay type: functional, cell-based; details: T-24, 72 h
A549 [2] = experiment: Antiproliferative activity against human A549 cells assessed as reduction in cell viability incubated for 72 hrs by MTT assay; assay type: functional, cell-based; details: A549, 72 h
Outline: (§1)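 Cells were seeded at 6.0×10³ per well and left 12 h, then treated in triplicate for 72 h. Ranges were 0–8 μM for UMUC3, T24, A2780 and HCT116, and 0–4 μM for A549. MTT (2 mg/mL) replaced the medium for 6 h at 37 °C, followed by DMSO solubilization and OD 490 nm. IC50 was taken as the mean of triplicate measurements. Cells were kept at 37 °C, 5% CO₂.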

UMUC3 [3] = experiment: Antiproliferative activity against human UM-UC-3 cells assessed as reduction in cell viability incubated for 72 hrs by MTT assay; assay type: functional, cell-based; details: UMUC3, 72 h; outline: as §1
HCT-116 [4] = experiment: Antiproliferative activity against human HCT116 cells assessed as reduction in cell viability incubated for 72 hrs by MTT assay; assay type: functional, cell-based; details: HCT-116, 72 h
A2780 [5] = experiment: Antiproliferative activity against human A2780 cells assessed as reduction in cell viability incubated for 72 hrs by MTT assay; assay type: functional, cell-based; details: A2780, 72 h; outline: as §1
[6] = target: T1, AMP-activated protein kinase, AMPK (Homo sapiens) (UniProt P54646+O43741+P54619+Q9UGJ0+Q9Y478+Q13131+Q9UGI9); experiment: Activation of AMPK in human T24 cells assessed as decrease in 4EBP1 phosphorylation at 2 uM measured upto 12 hrs by Western blot analysis; assay type: cell-based; details: T-24
Outline: (§2)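 Western blot of bladder cancer cells treated at 2 μM over a 0–12 h time course; separately, a 0–2 μM series was run for 12 h. Lysates were resolved by 8% or 10% SDS-PAGE, transferred to PVDF, and blocked in 5% milk/TBST for 1 h. Primary antibodies were applied overnight at 4 °C and secondaries for 1 h. Phospho- and total AMPK, mTOR, p70S6K and 4EBP1 were probed. Band density was normalized to β-actin, and the mean of 3 independent experiments is reported.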

[7] = target: T1, AMP-activated protein kinase, AMPK (Homo sapiens); experiment: Activation of AMPK in human UM-UC-3 cells assessed as increase in AMPK phosphorylation at 2 uM measured upto 12 hrs by Western blot analysis; assay type: cell-based; outline: as §2
UMUC3 [8] = experiment: Inhibition of cell migration in human UM-UC-3 cells at 3 uM incubated for 24 and 48 hrs by cellular scratch assay based microscopic analysis; assay type: functional
Outline: (§3)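 Scratch wound assay. Cells were grown to confluence and scratched with a 10 μL tip, then washed twice with PBS. Compound was added in serum-free medium: 3 μM for UMUC3 and T24, 2 μM for A549. Gaps were photographed at 0, 24 and 48 h, and wound closure distance was measured. Three independent repeats were run.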

UMUC3 [9] = experiment: Inhibition of colony formation in human UM-UC-3 cells at 2 uM incubated for 6 to 8 days by crystal violet staining based assay; assay type: functional, cell-based
Outline: (§4)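 Colony formation: 8.0×10³ cells per well were seeded, and treatment began after 24 h, in triplicate, for 6–8 days. Ranges were 0–8 μM for UMUC3, T24 and HCT116, 0–4 μM for A2780, and 0–2 μM for A549. Cells were fixed in 10% formaldehyde and stained with 0.1% crystal violet. Colonies were counted, and absorbance was read at 490 nm. Data are the mean of 3 independent experiments.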

[10] = target: T1, AMP-activated protein kinase, AMPK (Homo sapiens); experiment: Activation of AMPK in human UM-UC-3 cells assessed as decrease in mTOR phosphorylation at 2 uM measured upto 12 hrs by Western blot analysis; assay type: cell-based; outline: as §2
[11] = target: T1, AMP-activated protein kinase, AMPK (Homo sapiens); experiment: Activation of AMPK in human UM-UC-3 cells assessed as decrease in p70S6K phosphorylation at 2 uM measured upto 12 hrs by Western blot analysis; assay type: cell-based; outline: as §2
[12] = target: T1, AMP-activated protein kinase, AMPK (Homo sapiens); experiment: Activation of AMPK in human T24 cells assessed as decrease in mTOR phosphorylation at 2 uM measured upto 12 hrs by Western blot analysis; assay type: cell-based; details: T-24; outline: as §2
[13] = target: T1, AMP-activated protein kinase, AMPK (Homo sapiens); experiment: Activation of AMPK in human T24 cells assessed as decrease in p70S6K phosphorylation at 2 uM measured upto 12 hrs by Western blot analysis; assay type: cell-based; details: T-24; outline: as §2
A549 [14] = experiment: Inhibition of cell migration in human A549 cells at 2 uM incubated for 24 and 48 hrs by cellular scratch assay based microscopic analysis; assay type: functional; outline: as §3
T-24 [15] = experiment: Inhibition of cell migration in human T24 cells at 3 uM incubated for 24 and 48 hrs by cellular scratch assay based microscopic analysis; assay type: functional; outline: as §3
A2780 [16] = experiment: Inhibition of colony formation in human A2780 cells at 2 uM incubated for 6 to 8 days by crystal violet staining based assay; assay type: functional, cell-based; outline: as §4
T-24 [17] = experiment: Inhibition of colony formation in human T24 cells at 2 uM incubated for 6 to 8 days by crystal violet staining based assay; assay type: functional, cell-based; outline: as §4
HCT-116 [18] = experiment: Inhibition of colony formation in human HCT116 cells at 2 uM incubated for 6 to 8 days by crystal violet staining based assay; assay type: functional, cell-based; outline: as §4
[19] = target: T1, AMP-activated protein kinase, AMPK (Homo sapiens); experiment: Activation of AMPK in human UM-UC-3 cells assessed as decrease in 4EBP1 phosphorylation at 2 uM measured upto 12 hrs by Western blot analysis; assay type: cell-based; outline: as §2
[20] = target: T1, AMP-activated protein kinase, AMPK (Homo sapiens); experiment: Activation of AMPK in human T24 cells assessed as increase in AMPK phosphorylation at 2 uM measured upto 12 hrs by Western blot analysis; assay type: cell-based; details: T-24; outline: as §2
A549 [21] = experiment: Inhibition of colony formation in human A549 cells at 2 uM incubated for 6 to 8 days by crystal violet staining based assay relative to control; assay type: functional; outline: as §4
HUVEC = experiment: Cytotoxicity against human HUVEC cells assessed as reduction in cell viability incubated for 72 hrs by MTT assay; assay type: cell-based
Outline: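 HUVEC were treated at 0–8 μM for 72 h, and viability was read from concentration-response curves. Values are the average of 3 independent experiments.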

Structure (SMILES) | IC50 (A549 [2]) [µM] | IC50 (HCT-116 [4]) [µM] | IC50 (A2780 [5]) [µM] | IC50 (T-24 [1]) [µM] | IC50 (UMUC3 [3]) [µM] | further results
N=C(NC(=N)NC1CCCC1)Nc1ccc(F)cc1F | 4 | 29.5 | 14.7 | 37.8 | 18.4 | –
CCN(CC)C(=N)NC(=N)Nc1ccc(C(F)(F)F)cc1 | 3.7 | 4.3 | 3.8 | 6.2 | 4.9 | –
CC(C)CNC(=N)NC(=N)Nc1ccc(F)c(F)c1 | 2.4 | 29.7 | 6.7 | 42.9 | 7.1 | –
CCN(CC)C(=N)NC(=N)Nc1ccc(F)c(F)c1 | 7.8 | 39.4 | 20.4 | 44.8 | 22.1 | –
CC(C)NC(=N)NC(=N)Nc1ccc(Cl)cc1 [PROGUANIL] | 3.8 | 8.4 | 13 | 18.4 | 16.3 | Activity [6]: Active; Activity [7]: inactive; inhibition (UMUC3 [8]): inactive; inhibition (UMUC3 [9]): Active; Activity [10]: Active; Activity [11]: Active; Activity [12]: Active; Activity [13]: Active; inhibition (A549 [14]): inactive; inhibition (T-24 [15]): inactive; inhibition (A2780 [16]): Active; inhibition (T-24 [17]): Active; inhibition (HCT-116 [18]): Active; Activity [19]: Active; Activity [20]: inactive
N=C(NC(=N)NC1CCCC1)Nc1ccc(F)c(F)c1 | 3.5 | 16.8 | 9.3 | 24.9 | 7.2 | –
CC(C)CNC(=N)NC(=N)Nc1ccc(C(F)(F)F)cc1 | 1.3 | 3.5 | 2.1 | 3.1 | 2 | inhibition at 2 µM (A549 [21]): 100%; Activity [6]: Active; Activity [7]: Active; inhibition (UMUC3 [8]): Active; IC50 (HUVEC): 8.5 µM; inhibition (UMUC3 [9]): Active; Activity [10]: Active; Activity [11]: Active; Activity [12]: Active; Activity [13]: Active; inhibition (A549 [14]): Active; inhibition (T-24 [15]): Active; inhibition (A2780 [16]): Active; inhibition (T-24 [17]): Active; inhibition (HCT-116 [18]): Active; Activity [19]: Active; Activity [20]: Active
CCCCCCCNC(=N)NC(=N)Nc1ccc(F)c(F)c1 | 1.5 | 1.8 | 1.5 | 4.3 | 2.1 | inhibition at 2 µM (A549 [21]): 100%; inhibition (UMUC3 [8]): Active; IC50 (HUVEC): 6.4 µM; inhibition (UMUC3 [9]): Active; inhibition (A549 [14]): Active; inhibition (T-24 [15]): Active; inhibition (A2780 [16]): Active; inhibition (T-24 [17]): Active; inhibition (HCT-116 [18]): Active
CCN(C)C(=N)NC(=N)Nc1ccc(C(F)(F)F)cc1 | 4.1 | 4 | 5.1 | 5.7 | 6.9 | –

More lines, in order of falling IC50 (A549 [2]), values ahead:

IC50 (A549 [2]) [µM] | IC50 (HCT-116 [4]) [µM] | IC50 (A2780 [5]) [µM] | Structure (SMILES) | IC50 (T-24 [1]) [µM] | IC50 (UMUC3 [3]) [µM] | further results
7.5 | > 50 | 28 | CC(C)NC(=N)NC(=N)Nc1ccc(F)cc1 | > 50 | > 50 | –
5.2 | > 50 | 26 | CC(C)NC(=N)NC(=N)Nc1ccc(F)c(F)c1 | 45 | 25 | –
3.6 | 4.8 | 3.2 | CC(C)NC(=N)NC(=N)Nc1ccc(C(F)(F)F)cc1 | 4.8 | 5.2 | –
3.6 | 21.1 | 19.8 | CC(C)CNC(=N)NC(=N)Nc1ccc(F)cc1F | 40.8 | 17.3 | –
1.8 | 3.8 | 2.5 | N=C(NC(=N)NC1CCCC1)Nc1ccc(C(F)(F)F)cc1 | 3.7 | 3.3 | inhibition at 2 µM (A549 [21]): 100%; inhibition (UMUC3 [8]): Active; IC50 (HUVEC): 7.3 µM; inhibition (UMUC3 [9]): Active; inhibition (A549 [14]): Active; inhibition (T-24 [15]): Active; inhibition (A2780 [16]): Active; inhibition (T-24 [17]): Active; inhibition (HCT-116 [18]): Active
